# Measured values of several laboratories.
# Lines come from different studies, so protocols differ.
# Target: Death-associated protein kinase 3 (DAPK3, Homo sapiens, UniProt O43293)
Structure (SMILES),assay,setting,remaining binding [%]
CC1CCCN1c1nccc(-c2cnn3ncccc23)n1 (stereo not shown),binding,1 µM,89
CS(=O)(=O)c1cc(C2(NC(=O)c3cncc4c3cnn4-c3ccc(F)cc3)CC2)ccn1,"cell-free assay, competition with immobilised ligand",1 µM,98
C[C@H]1CCN(c2nccc(-c3cnn4ncccc34)n2)C1,binding,1 µM,79
CC(C)(O)c1cncc(-c2nc3ccc(F)cc3n2C2CC2)c1,"cell-free assay, competition with immobilised ligand",1 µM,100
O=C(c1ccc(Nc2ncc(Cl)c(-c3ccc(Cl)s3)n2)cc1)N1CCC(N2CCCC2)CC1,"binding, competition with immobilised ligand",1 µM,14
FC(F)(F)Oc1cccc(-c2cnc3ccc(-c4ccncc4)nn23)c1,"cell-free assay, competition with immobilised ligand",5 µM,67
CN(C)c1nccc(-c2cnn3ncccc23)n1,binding,1 µM,91
Nc1c(C(=O)NCc2ccc(C(=O)NCCCC3CCCCC3)cc2)cnn1-c1ccccc1,"cell-free assay, competition with immobilised ligand",0.1 µM,100
CN(c1nccc(-c2cnn3ncccc23)n1)C1CC1,binding,1 µM,70
Nc1ncc2c(n1)-c1c([nH]c3ccc(C#CC4CC4)cc13)CCCC2,"binding, competition with immobilised ligand",1 µM,100
Cn1cc(Cl)c2c(Oc3c(F)cc(Nc4cc(Cl)nc(N)n4)cc3F)ccnc21,"cell-free assay, competition with immobilised ligand",0.1 µM,100
O=C(c1ccc(Nc2nccc(-c3cc4ccccc4s3)n2)cc1)N1CCC(N2CCCC2)CC1,"binding, competition with immobilised ligand",1 µM,11
Cc1cnn2ncc(-c3ccnc(N(C)C)n3)c2c1,binding,1 µM,84
CS(=O)(=O)N1CCCC(NC(=O)[C@H](CCC2CCCCC2)NC(=O)c2ccc(CNC(=O)c3cnc4ccccn34)cc2)C1 (stereo partly shown),"cell-free assay, competition with immobilised ligand",0.1 µM,90
COc1ccnn2ncc(-c3ccnc(N(C)C)n3)c12,binding,1 µM,72
Cc1c(NC(=O)c2cc(C(N)=O)nc3cc(F)ccc23)c(C(F)(F)F)nn1Cc1ccc(C#N)cc1,"cell-free assay, competition with immobilised ligand",1 µM,89
CNC(=O)[C@@H]1CC[C@@H](n2c(-c3ccc4cnccc4c3)nc3ccc(C(=O)NCc4cccc(C(N)=O)c4)cc32)C1,"binding, competition with immobilised ligand",1 µM,100
N[C@@H]1CCN(c2nccc(-c3cnn4ncccc34)n2)C1,binding,1 µM,99
Cc1cnc(Nc2ccc(C(=O)N3CCC(N4CCCC4)CC3)cc2)nc1-c1cc2ccccc2s1,"binding, competition with immobilised ligand",1 µM,3.4
O=C(Nc1c[nH]nc1C(=O)NC1CCNCC1)c1cc(F)cc(F)c1,"binding, competition with immobilised ligand",1 µM,100
C=CC(=O)N1CCC(C(=O)NCC(=O)N2CCN(c3nc(-c4cnc(N)nc4C(F)F)nc(N4CCOCC4)n3)CC2)CC1,"binding, competition with immobilised ligand",1 µM,89
CC(=O)Nc1c(C(C)=O)c(=O)n(C)c2nc(-c3ccc(Cl)cc3Cl)c(-c3ccc(Cl)cc3)cc12,"cell-free assay, competition with immobilised ligand",1 µM,100
